From article PMC7470514 (RSC Chemical Biology, 2020)
Several values for one entry are separate records, joined by “and”; a condition that tells them apart may be missing. Identical values can stand only once. Where no end group is shown, it is not given here.

Key:
Assay type in all cases: cell-based
[1] = target: T1, S. pneumoniae ComD1 receptor (Streptococcus pneumoniae serotype 2, UniProt A0A0H2ZM50); experiment: β-galactosidase reporter assay, competitive inhibition
T1 sequence (A0A0H2ZM50 1-441): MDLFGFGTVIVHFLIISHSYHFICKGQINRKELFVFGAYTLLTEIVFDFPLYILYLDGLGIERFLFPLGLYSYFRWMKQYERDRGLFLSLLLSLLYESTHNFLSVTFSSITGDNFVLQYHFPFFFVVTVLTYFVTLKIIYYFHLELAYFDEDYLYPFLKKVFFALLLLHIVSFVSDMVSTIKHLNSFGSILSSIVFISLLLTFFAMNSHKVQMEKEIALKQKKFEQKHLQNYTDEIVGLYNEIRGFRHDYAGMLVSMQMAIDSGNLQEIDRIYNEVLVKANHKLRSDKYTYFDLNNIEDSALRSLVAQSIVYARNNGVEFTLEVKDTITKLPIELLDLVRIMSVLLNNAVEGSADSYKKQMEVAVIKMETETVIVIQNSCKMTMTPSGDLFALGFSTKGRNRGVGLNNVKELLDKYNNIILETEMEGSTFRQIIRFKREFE
In short: (§1)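 Cultures were prepared as for agonism: overnight THY with chloramphenicol, diluted to early exponential phase. Wells held native CSP at a fully activating level (50 nM CSP1 for D39/ComD1; 250 nM CSP2 for TIGR4/ComD2), with test peptide added from a 1 mM stock in triplicate. Controls were CSP plus DMSO, and DMSO alone. Plates were incubated 30 min at 37 °C, then lysed and read by ONPG. IC50 was taken from concentration series.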

[2] = target: T2, S. pneumoniae ComD2 receptor (Streptococcus pneumoniae serotype 4, UniProt A0A0H2US84); experiment: as above
T2 sequence (A0A0H2US84 1-441): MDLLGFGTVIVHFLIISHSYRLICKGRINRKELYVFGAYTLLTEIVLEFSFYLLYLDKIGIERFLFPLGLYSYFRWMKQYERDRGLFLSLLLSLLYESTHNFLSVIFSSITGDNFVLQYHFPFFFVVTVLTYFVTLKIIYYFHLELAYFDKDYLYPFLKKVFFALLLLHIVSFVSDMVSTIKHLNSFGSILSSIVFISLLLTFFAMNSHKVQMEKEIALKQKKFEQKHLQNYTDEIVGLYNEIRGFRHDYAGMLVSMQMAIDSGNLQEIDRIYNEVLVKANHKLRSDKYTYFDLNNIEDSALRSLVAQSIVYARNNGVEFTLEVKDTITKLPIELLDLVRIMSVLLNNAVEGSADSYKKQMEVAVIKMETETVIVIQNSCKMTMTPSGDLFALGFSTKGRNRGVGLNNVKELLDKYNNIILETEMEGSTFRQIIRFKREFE
In short: as §1

[3] = target: T2, S. pneumoniae ComD2 receptor; experiment: β-galactosidase reporter assay, agonism
In short: (§2)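 Reporter strains carry lacZ under the comX promoter. Strains were grown from THY agar (5% horse serum, 4 μg mL−1 chloramphenicol; 8 h, 37 °C, 5% CO2), then overnight (15 h) in THY with chloramphenicol. Cultures were diluted 1:50 (D39) or 1:10 (TIGR4) and grown to OD600 0.30–0.35 or 0.20–0.25.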

[4] = target: T1, S. pneumoniae ComD1 receptor; experiment: β-galactosidase reporter assay, agonism
In short: as §2

Sequence	IC50 [1] [nM]	IC50 [2] [nM]	EC50 [3]	EC50 [4]
AMRQTHIFFFNFFKRR [S. mitis-CSP-2-E1AI2MN7II8F]	141	32.9	–	–
AIRQTHIFFFNFFKRR [S. mitis-CSP-2-E1AN7II8F]	204	135	–	–
AIRQTHNIFFNFFKRR [S. mitis-CSP-2-E1A]	497	–	–	–
EMRLTHNIFFNFFKRR [S. mitis-CSP-2-I2MQ4L]	–	–	141 nM	49.9 nM
EMRLTHIIFFNFFKRR [S. mitis-CSP-2-I2MQ4LN7I]	–	–	187 nM	155 nM
EIRQTHIFFFNFFKRR [S. mitis-CSP-2-N7II8F]	–	–	22.8 nM	87.2 nM
EIRQTHFFFFNLFKRR [S. mitis-CSP-2-N7FI8FF12L]	–	–	67.6 nM	101 nM
EIRQTHNIFFFFFKRR [S. mitis-CSP-2-N11F]	–	–	220 nM	4.63 nM
EIRLTHFIFFNLFKRR [S. mitis-CSP-2-Q4LN7FF12L]	–	–	–	426 nM
AMRLTHNIFFNFFKRR [S. mitis-CSP-2-E1AI2MQ4L]	54.2	–	–	–
EIRLTHIIFFNFFKRR [S. mitis-CSP-2-Q4LN7I]	–	–	315 nM	348 nM
EMRQTHNIFFFFFKRR [S. mitis-CSP-2-I2MN11F]	–	–	753 nM	17.7 nM
EMRQTHIFFFNFFKRR [S. mitis-CSP-2-I2MN7II8F]	–	–	< 100 nM and 2.67 nM	< 100 nM and 61.6 nM
EMRQTHNFFFFFFKRR [S. mitis-CSP-2-I2MI8FN11F]	–	–	< 100 nM and 26.2 nM	< 100 nM and 6.95 nM
EIRQTHNFFFNFFKRR [S. mitis-CSP-2-I8F]	–	–	209 nM	128 nM
EIRQTHIIFFNFFKRR [S. mitis-CSP-2-N7I]	–	–	211 nM	101 nM
EMRQTHNIFFNLFKRR [S. mitis-CSP-2-I2MF12L]	–	–	146 nM	25.8 nM
EIRQTHNIFFNFFKRR [S. mitis-CSP-2]	–	–	635 nM	663 nM
EIRQTHNFFFNLFKRR [S. mitis-CSP-2-I8FF12L]	–	–	202 nM	160 nM
EIRQTHFIFFNFFKRR [S. mitis-CSP-2-N7F]	–	–	471 nM	140 nM
EMRLTHNFFFNFFKRR [S. mitis-CSP-2-I2MQ4LI8F]	–	–	< 100 nM and 30 nM	< 100 nM and 42 nM
EIRQTHFFFFNFFKRR [S. mitis-CSP-2-N7FI8F]	–	–	24.6 nM	–
EIRLTHIFFFNFFKRR [S. mitis-CSP-2-Q4LN7II8F]	–	–	–	242 nM
EMRLTHNIFFFFFKRR [S. mitis-CSP-2-I2MQ4LN11F]	–	–	188 nM	14.8 nM
EIRLTHNIFFFFFKRR [S. mitis-CSP-2-Q4LN11F]	–	–	434 nM	9.38 nM

Sequence	IC50 [1] [nM]	IC50 [2] [nM]	EC50 [3]	EC50 [4]
EIRLTHFFFFNFFKRR [S. mitis-CSP-2-Q4LN7FI8F]	–	–	87.2 nM	427 nM
EMRLTHNIFFNLFKRR [S. mitis-CSP-2-I2MQ4LF12L]	–	–	139 nM	17.1 nM
EMRQTHFIFFNLFKRR [S. mitis-CSP-2-I2MN7FF12L]	–	–	112 nM	72.8 nM
AMRQTHNFFFNFFKRR [S. mitis-CSP-2-E1AI2MI8F]	143	–	–	–
EMRQTHIIFFFFFKRR [S. mitis-CSP-2-I2MN7IN11F]	–	–	–	568 nM
EIRQTHFIFFNLFKRR [S. mitis-CSP-2-N7FF12L]	–	–	533 nM	156 nM
EMRQTHNFFFNFFKRR [S. mitis-CSP-2-I2MI8F]	–	–	83.2 nM	151 nM
EIRQTHNIFFFLFKRR [S. mitis-CSP-2-N11FF12L]	–	–	127 nM	4.97 nM
EMRQTHNIFFNFFKRR [S. mitis-CSP-2-I2M]	–	–	136 nM	87.7 nM
AMRQTHNIFFNFFKRR [S. mitis-CSP-2-E1AI2M]	85.4	–	–	–
EMRQTHIIFFNFFKRR [S. mitis-CSP-2-I2MN7I]	–	–	54.8 nM	448 nM
EMRQTHFFFFNFFKRR [S. mitis-CSP-2-I2MN7FI8F]	–	–	< 100 nM and 13.5 nM	< 100 nM and 63.6 nM
EMRQTHFIFFNFFKRR [S. mitis-CSP-2-I2MN7F]	–	–	123 nM	131 nM
EIRQTHNIFFNLFKRR [S. mitis-CSP-2-F12L]	–	–	813 nM	54.3 nM
EIRQTHIFFFNLFKRR [S. mitis-CSP-2-N7II8FF12L]	–	–	–	891 nM
AMRQTHFFFFNFFKRR [S. mitis-CSP-2-E1AI2MN7FI8F]	294	418	–	–
EIRQTHIIFFNLFKRR [S. mitis-CSP-2-N7IF12L]	–	–	321 nM	613 nM
EIRQTHNFFFFFFKRR [S. mitis-CSP-2-I8FN11F]	–	–	284 nM	12.2 nM
EIRLTHNIFFNLFKRR [S. mitis-CSP-2-Q4LF12L]	–	–	202 nM	68.7 nM
AMRLTHNFFFNFFKRR [S. mitis-CSP-2-E1AI2MQ4LI8F]	317	–	–	–
EIRLTHNFFFNFFKRR [S. mitis-CSP-2-Q4LI8F]	–	–	370 nM	280 nM
EIRLTHFIFFNFFKRR [S. mitis-CSP-2-Q4LN7F]	–	–	322 nM	371 nM
EMRLTHFIFFNFFKRR [S. mitis-CSP-2-I2MQ4LN7F]	–	–	75.6 nM	137 nM
EIRLTHNIFFNFFKRR [S. mitis-CSP-2-Q4L]	–	–	252 nM	88.2 nM
